Reference: ChEMBL document CHEMBL3044755, “5-Methyl-1,2,3-thiadiazoles synthesized via ugi reaction and their fungicidal and antiviral activities” (J Agric Food Chem, 2010)

Assays:
Assay type in all cases: functional
Thanatephorus cucumeris = assay: Fungicidal activity against Thanatephorus cucumeris at 50 ug/ml by growth inhibition method; conditions: read-out: GI
Outline: (§1)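 Mycelial growth inhibition on potato dextrose agar. The panel covered Alternaria solani, Botrytis cinerea, Cercospora arachidicola, C. beticola, Colletotrichum lagenarium, Fusarium oxysporum, Gibberella zeae, Puccinia triticina, Phytophthora infestans, Physalospora piricola, Pellicularia sasakii and Rhizoctonia solani.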

[1] = system: Botryosphaeria berengeriana; assay: Fungicidal activity against Botryosphaeria berengeriana at 50 ug/ml by growth inhibition method; conditions: read-out: GI; outline: as §1
Phytophthora infestans = assay: Fungicidal activity against Phytophthora infestans at 50 ug/ml by growth inhibition method; conditions: read-out: GI; outline: as §1
Fusarium oxysporum = assay: Fungicidal activity against Fusarium oxysporum at 50 ug/ml by growth inhibition method; conditions: read-out: GI; outline: as §1
Fusarium graminearum = assay: Fungicidal activity against Fusarium graminearum at 50 ug/ml by growth inhibition method; conditions: read-out: GI; outline: as §1
Colletotrichum lagenaria = assay: Fungicidal activity against Colletotrichum lagenaria at 50 ug/ml by growth inhibition method; conditions: read-out: GI; outline: as §1
Cercospora beticola = assay: Fungicidal activity against Cercospora beticola at 50 ug/ml by growth inhibition method; conditions: read-out: GI; outline: as §1
Mycosphaerella arachidis = assay: Fungicidal activity against Mycosphaerella arachidis at 50 ug/ml by growth inhibition method; conditions: read-out: GI; outline: as §1
Alternaria solani = assay: Fungicidal activity against Alternaria solani at 50 ug/ml by growth inhibition method; conditions: read-out: GI; outline: as §1
Botrytis cinerea = assay: Fungicidal activity against Botryotinia fuckeliana at 50 ug/ml by growth inhibition method; conditions: read-out: GI; outline: as §1
Tobacco mosaic virus [2] = assay: In vitro antiviral activity against Tobacco mosaic virus (TMV) infected tobacco leaves at 100 ug/ml
Tobacco mosaic virus [3] = assay: In vitro antiviral activity against Tobacco mosaic virus (TMV) infected tobacco leaves at 500 ug/ml
Rhizoctonia solani = assay: Fungicidal activity against Rhizoctonia solani at 50 ug/ml by growth inhibition method; conditions: read-out: GI; outline: as §1
Puccinia triticina = assay: Fungicidal activity against Puccinia triticina at 50 ug/ml by growth inhibition method; conditions: read-out: GI; outline: as §1

SMILES | inhibition of growth at 50 µg/mL (Thanatephorus cucumeris) [%] | inhibition of growth at 50 µg/mL [1] [%] | inhibition of growth at 50 µg/mL (Phytophthora infestans) [%] | inhibition of growth at 50 µg/mL (Fusarium oxysporum) [%] | inhibition of growth at 50 µg/mL (Fusarium graminearum) [%] | inhibition of growth at 50 µg/mL (Colletotrichum lagenaria) [%] | inhibition of growth at 50 µg/mL (Cercospora beticola) [%] | inhibition of growth at 50 µg/mL (Mycosphaerella arachidis) [%] | inhibition of growth at 50 µg/mL (Alternaria solani) [%] | inhibition of growth at 50 µg/mL (Botrytis cinerea) [%] | inhibition at 100 µg/mL (Tobacco mosaic virus [2]) [%] | inhibition at 500 µg/mL (Tobacco mosaic virus [3]) [%] | inhibition of growth at 50 µg/mL (Rhizoctonia solani) [%] | inhibition of growth at 50 µg/mL (Puccinia triticina) [%]
Cc1ccc(N(C(=O)c2nnsc2C)C(C(=O)NC(C)C)c2ccccc2[N+](=O)[O-])cc1Cl (centres undefined) | 31 | 39 | 24 | 14 | 12 | 10 | 8 | 5 | 26 | 60 | 19 | 59 |  | 
Cc1ccc(N(C(=O)c2nnsc2C)C(C(=O)NC(C)C)c2cccc(F)c2)cc1F (centres undefined) | 0 | 0 | 19 |  | 5 | 57 | 25 | 27 | 44 |  | 50 | 30 | 43 | 0
Cc1ccc(N(C(=O)c2nnsc2C)C(C(=O)NC(C)C)c2ccc(C(F)(F)F)cc2)cc1F (centres undefined) | 11 | 0 | 25 |  | 0 | 0 | 25 | 0 | 0 |  | 14 | 45 | 15 | 0
Cc1ccc(N(C(=O)c2nnsc2C)C(C(=O)NC(C)C)c2cccc(C(F)(F)F)c2)cc1F (centres undefined) | 4 | 8 | 0 |  | 36 | 14 | 25 | 27 | 0 |  | 19 | 51 | 22 | 14
Cc1ccc(C(C(=O)NC(C)C)N(C(=O)c2nnsc2C)c2ccc(C)c(F)c2)cc1 (centres undefined) | 11 | 0 | 13 |  | 0 | 29 | 25 | 45 | 31 |  | 7 | 31 | 37 | 14
Cc1ccc(N(C(=O)c2nnsc2C)C(C(=O)NC(C)C)c2cccc(O)c2)cc1Cl (centres undefined) | 59 | 45 | 30 | 30 | 15 | 13 | 23 | 14 | 33 | 73 | 13 | 24 |  | 
Cc1ccc(N(C(=O)c2nnsc2C)C(C(=O)NC(C)C)c2ccccc2O)cc1Cl (centres undefined) | 47 | 39 | 24 | 18 | 18 | 7 | 0 | 9 | 38 | 75 | 18 | 23 |  | 
Cc1ccc(N(C(=O)c2nnsc2C)C(C(=O)NC(C)C)c2ccccc2)cc1F (centres undefined) | 0 | 0 | 38 |  | 27 | 14 | 0 | 9 | 13 |  | 5 | 15 | 2 | 0
Cc1ccc(N(C(=O)c2nnsc2C)C(C(=O)NC(C)C)c2cccc([N+](=O)[O-])c2)cc1F (centres undefined) | 0 | 0 | 13 |  | 45 | 29 | 25 | 27 | 13 |  | 4 | 14 | 15 | 14
Cc1ccc(N(C(=O)c2nnsc2C)C(C(=O)NC(C)C)c2ccccc2[N+](=O)[O-])cc1F (centres undefined) | 39 | 19 | 0 |  | 27 | 14 | 25 | 0 | 0 |  | 11 | 24 | 2 | 0
Cc1ccc(N(C(=O)c2nnsc2C)C(C(=O)NC(C)C)c2ccc(Cl)cc2)cc1F (centres undefined) | 28 | 0 | 38 |  | 0 | 14 | 13 | 0 | 38 |  | 20 | 12 | 15 | 0
Cc1ccc(N(C(=O)c2nnsc2C)C(C(=O)NC(C)C)c2cccc(Cl)c2)cc1F (centres undefined) | 4 | 0 | 0 |  | 0 | 0 | 13 | 0 | 0 |  | 32 | 66 | 22 | 0
Cc1ccc(N(C(=O)c2nnsc2C)C(C(=O)NC(C)C)c2ccccc2Cl)cc1F (centres undefined) | 0 | 0 | 25 |  | 0 | 14 | 0 | 0 | 0 |  | 23 | 17 | 0 | 0
Cc1ccc(N(C(=O)c2nnsc2C)C(C(=O)NC(C)C)c2ccc(F)cc2)cc1F (centres undefined) | 0 | 0 | 0 |  | 27 | 0 | 25 | 0 | 0 |  | 18 | 51 | 22 | 0
Cc1ccc(N(C(=O)c2nnsc2C)C(C(=O)NC(C)C)c2cccc([N+](=O)[O-])c2)cc1Cl (centres undefined) | 52 | 45 | 26 | 12 | 33 | 10 | 46 | 9 | 33 | 78 | 28 | 34 |  | 
Cc1ccc(N(C(=O)c2nnsc2C)C(C(=O)NC(C)C)c2cccc(F)c2)cc1Cl (centres undefined) | 69 | 38 | 18 | 19 | 23 | 10 | 33 | 21 | 42 | 78 | 34 | 18 |  | 
Cc1ccc(N(C(=O)c2nnsc2C)C(C(=O)NC(C)C)c2ccccc2F)cc1Cl (centres undefined) | 67 | 33 | 15 | 21 | 37 | 10 | 25 | 21 | 40 | 73 | 32 | 34 |  | 
